Results as given in ChEMBL document CHEMBL1136771, “Differential binding modes of diacylglycerol (DAG) and DAG lactones to protein kinase C (PK-C)” (J Med Chem, 2003).

Assay: Partition coefficient (logP)
Format: physicochemical
Details: octanol/water
How it was run: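 Octanol/water log P was calculated, not measured, using a fragment-based atom/fragment-contribution estimation program applied to each ligand structure.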

Point of comparison: CC(C)C/C=C1\CC(CO)(COC(=O)CC(C(C)C)C(C)C)OC1=O (stereo not given), logP 4.1. Against it:
- CC(C)C(CC(=O)OC[C@H](CO)OC(=O)CC(C(C)C)C(C)C)C(C)C — higher, 5.8
- CC(C)C/C=C1/CC(CO)(COC(=O)CC(C(C)C)C(C)C)OC1=O (stereo not given) — the same, 4.1
- CC(C)=C1CC(CO)(COC(=O)CC(C(C)C)C(C)C)OC1=O (stereo not given) — lower, 3.2
- CC(C)C(=CC(=O)O[C@@H](CO)COC(=O)CC(C(C)C)C(C)C)C(C)C — higher, 5.7
- CC(C)CC(=O)OCC1(CO)CC(=C(C(C)C)C(C)C)C(=O)O1 (stereo not given) — lower, 3.2
- CC(C)CC(=O)OCC1(CO)C/C(=C/CC(C(C)C)C(C)C)C(=O)O1 (stereo not given) — the same, 4.1
- CC(C)CC(=O)OCC1(CO)C/C(=C\CC(C(C)C)C(C)C)C(=O)O1 (stereo not given) — the same, 4.1
- CC(C)=CC(=O)O[C@@H](CO)COC(=O)CC(C(C)C)C(C)C — lower, 3.9
- CC(C)CC(=O)OC[C@H](CO)OC(=O)C=C(C(C)C)C(C)C — lower, 3.9
